Reference: ChEMBL document CHEMBL4257584, “Sterol 14α-Demethylase Structure-Based Optimization of Drug Candidates for Human Infections with the Protozoan Trypanosomatidae” (J Med Chem, 2018)
Calls of active or inactive are those of the source. The rule behind the calls is not given here.

Columns and labels:
[1] = Hepatic clearance in Sprague-Dawley rat liver microsomes at 1 uM preincubated for 5 mins followed by NADPH addition and measured after 45 mins by LC/MS/MS analysis; format: ADME, microsome
In short: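 Pooled liver microsomes at 0.5 mg/mL: human (mixed gender), male Sprague-Dawley rat, or male CD-1 mouse, with test compound at 1 μM, triplicate. In vitro t1/2 is scaled to CLint (45 mg microsomes/g liver; 45 g liver/kg scaling factor). CLhep uses well-stirred model with hepatic blood flow 21 (human), 70 (rat), 90 (mouse) mL/min/kg.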

[2] = Half life in Sprague-Dawley rat liver microsomes at 1 uM preincubated for 5 mins followed by NADPH addition and measured by LC/MS/MS analysis; format: ADME, microsome; conditions: microsomes, 1 µM
[3] = Intrinsic clearance in CD1 mouse liver microsomes at 1 uM preincubated for 5 mins followed by NADPH addition and measured after 45 mins by LC/MS/MS analysis; format: ADME, microsome; conditions: read-out: CLH
[4] = molecular target: Lanosterol 14-alpha-demethylase (Trypanosoma brucei brucei (strain 927/4 GUTat10.1)) (UniProt Q385E8); experiment: Inhibition of Trypanosoma brucei […] CYP51 expressed in Escherichia coli using [3-3H]-obtusifoliol as substrate after 60 mins by LC-MS analysis
In short: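 Reconstituted reaction: 1 μM purified CYP51, 2 μM T. brucei NADPH-P450 reductase, 100 μM dilauroylphosphatidylcholine, isocitrate dehydrogenase/isocitrate regeneration, 50 mM K phosphate pH 7.2, 10% glycerol. [3-3H]sterol substrate at 50 μM final (eburicol for T. cruzi; obtusifoliol for T. brucei and L. infantum) with inhibitor at 1.1 μM final. Preincubate 60 s at 37 °C, start with 100 μM NADPH, run 60 min, EtOAc extraction. Gives % inhibition of 14α-demethylation, triplicate, mean ± SD.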

[5] = molecular target: Sterol 14-alpha demethylase (Trypanosoma cruzi (strain CL Brener), UniProt Q7Z1V1); experiment: Binding affinity to Trypanosoma cruzi Y CYP51A expressed in Escherichia coli
In short: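 Recombinant CYP51A from Y strain T. cruzi, expressed in E. coli and purified, titrated spectrally at 0.5 μM P450 in 5 cm path cuvettes with ligand over 0.1–1 μM. Type of absorbance change in difference spectra Δ(A430-A411) plotted against ligand concentration. Apparent Kd obtained by fitting to the Morrison quadratic tight-binding equation by nonlinear regression.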

[6] = tested on: Mus musculus; experiment: Toxicity in Swiss Webster mouse assessed as effect on fur profile at 200 mg/kg, po administered as single dose measured after 48 hrs; format: organism-based; conditions: in vivo
In short: (§1)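 Swiss Webster mice (21–23 g, n=3) get a single oral 200 mg/kg dose, given as in the PK study. They are inspected for toxic and sub-toxic signs per OECD guidelines (behaviour, motility, neurological state, skin, fur), and body weight is tracked 0–48 h. At 48 h, mice are euthanized and organ weights are normalized to body weight. Blood is taken for haematology and plasma biochemistry.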

[7] = tested on: Mus musculus; experiment: Toxicity in Swiss Webster mouse assessed as alteration in body to organ ratio at 200 mg/kg, po administered as single dose measured after 48 hrs; format: organism-based; conditions: in vivo; in short: as §1
[8] = tested on: Mus musculus; experiment: Toxicity in Swiss Webster mouse assessed as effect on body weight at 200 mg/kg, po administered as single dose measured after 48 hrs; format: organism-based; conditions: in vivo; in short: as §1
[9] = tested on: Mus musculus; experiment: Toxicity in Swiss Webster mouse assessed as effect on biochemical plasma parameters at 200 mg/kg, po administered as single dose measured after 48 hrs; format: organism-based; conditions: in vivo; in short: as §1

Chain of Lanosterol 14-alpha-demethylase (Trypanosoma brucei brucei (strain 927/4 GUTat10.1)) (Q385E8 1-481): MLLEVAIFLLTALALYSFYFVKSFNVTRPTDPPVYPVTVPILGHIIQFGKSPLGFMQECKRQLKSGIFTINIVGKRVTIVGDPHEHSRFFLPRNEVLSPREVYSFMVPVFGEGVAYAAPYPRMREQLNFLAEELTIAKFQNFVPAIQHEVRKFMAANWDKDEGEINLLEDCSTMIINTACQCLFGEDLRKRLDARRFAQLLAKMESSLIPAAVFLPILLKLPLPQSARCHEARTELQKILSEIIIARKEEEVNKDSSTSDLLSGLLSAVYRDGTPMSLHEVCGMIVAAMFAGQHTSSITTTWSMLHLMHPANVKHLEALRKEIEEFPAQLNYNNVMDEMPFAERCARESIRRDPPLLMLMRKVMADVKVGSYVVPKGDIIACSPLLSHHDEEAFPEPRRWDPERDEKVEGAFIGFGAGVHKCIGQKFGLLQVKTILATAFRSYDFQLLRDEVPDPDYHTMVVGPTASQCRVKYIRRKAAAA
Chain of Sterol 14-alpha demethylase (Q7Z1V1 whole entry): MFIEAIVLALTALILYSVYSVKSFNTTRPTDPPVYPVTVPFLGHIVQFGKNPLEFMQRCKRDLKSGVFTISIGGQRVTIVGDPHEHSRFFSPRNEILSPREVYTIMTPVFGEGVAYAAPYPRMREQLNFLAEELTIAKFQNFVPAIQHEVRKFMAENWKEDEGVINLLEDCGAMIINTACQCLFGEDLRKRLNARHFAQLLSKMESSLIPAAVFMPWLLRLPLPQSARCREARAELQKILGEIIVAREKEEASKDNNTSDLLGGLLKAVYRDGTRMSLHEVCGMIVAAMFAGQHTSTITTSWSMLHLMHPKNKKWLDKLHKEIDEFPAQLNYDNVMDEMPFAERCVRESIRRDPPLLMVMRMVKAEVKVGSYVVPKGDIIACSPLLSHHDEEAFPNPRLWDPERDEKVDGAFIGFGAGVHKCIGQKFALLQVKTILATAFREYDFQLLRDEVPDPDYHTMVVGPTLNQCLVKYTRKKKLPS

O=C(N[C@@H](Cn1ccnc1)c1c(F)cc(-c2ccc(F)cc2)cc1F)c1ccc(-c2nnc(-c3ccccc3)o2)cc1
CLhep predicted at 1 µM [1]: 31.1 mL/min/kg | t1/2 [2]: 50 min | CLint scaled at 1 µM [3]: 237 mL/min/kg | inhibition [4]: Active | Kd [5]: 8.4 nM | Activity [6]: Non-Toxic | Activity [7]: Non-Toxic | Activity [8]: Non-Toxic | Activity [9]: Non-Toxic
